The values below come from ChEMBL document CHEMBL1121642, “Synthesis and antiherpetic activity of some 4-[(aryloxy)alkyl]pyrazoles” (1981).

SMILES strings stand for the structures. Converted amounts (≈) assume the structure as drawn. The source made the active and inactive calls. No cut-off for these calls is given here.

Experiment [1] concerns Human alphaherpesvirus 2. As to the kind of experiment: Tested in vitro for minimum inhibitory activity against Herpes simplex virus type -2 (HSV-2). In kind it is functional.
Experiment [2] relates to Human alphaherpesvirus 2. As to the kind of experiment: Tested in vitro for minimum inhibitory activity against Herpes simplex virus type -2 (HSV-2); Inactive. Type of experiment: functional, organism-based.
For experiment [3], the species on record is Mus musculus. As to the kind of experiment: Effect on the survival rate of mice infected intravaginally with Herpes simplex virus type -2 (HSV-2) at 1.25% dosage twice in a day. In kind it is functional. Put shortly:
(§1)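 Mice infected intravaginally with a tampon (dental pellet) saturated with HSV suspension. Aqueous drug solution given intravaginally b.i.d. on cotton tampons, starting 4 h postinfection. Each tampon stayed in 24 h, was re-moistened with 0.02 mL drug 6 h after insertion, and was replaced daily. Deaths were recorded daily to 14 days. Read-out: % survival and average survival time, with survivors scored >14 days.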

For experiment [4], the species on record is Mus musculus. As to the kind of experiment: Effect on the survival rate of mice infected intravaginally with Herpes simplex virus type -2 (HSV-2) at 2.5% dosage twice in a day. In kind it is functional. Put shortly:
as §1

The species entered for experiment [5] is Mus musculus. As to the kind of experiment: Effect on the survival rate of mice infected intravaginally with Herpes simplex virus type -2 (HSV-2) at 5% dosage twice in a day. In kind it is functional. The method in brief: as §1

As for `CCc1n[nH]c(CC)c1CCCCOc1ccc(OC)cc1Cl`, in the experiment with Human alphaherpesvirus 2 [1], the MIC came to 6 µg/mL (≈ 17.8 µM).

In turn, `CCc1nn(-c2ccccc2)c(CC)c1CCCCCCOc1ccc(OC)cc1Cl` came in with an MIC against Human alphaherpesvirus 2 [1] of 3 µg/mL (≈ 6.8 µM).

Consider `CCc1n[nH]c(CC)c1CCCCCCOc1cc(Cl)c(OC)cc1Cl`, for which the MIC result in the experiment with Human alphaherpesvirus 2 [2] is “inactive”.

Regarding `CCCn1nc(C)c(CCCCCCOc2ccc(OC)cc2Cl)c1C`, the MIC in the experiment with Human alphaherpesvirus 2 [1] stood at 1.5 µg/mL (≈ 3.96 µM).

As to `CCOC(=O)Cn1nc(CC)c(CCCCCCOc2ccc(OC)cc2Cl)c1CC`, the MIC in the experiment with Human alphaherpesvirus 2 [1] amounted to 6 µg/mL (≈ 13.3 µM).

`CCc1nn(CCO)c(CC)c1CCCCCCOc1ccc(OC)cc1Cl` displayed an MIC against Human alphaherpesvirus 2 [1] of 12 µg/mL (≈ 29.3 µM).

In the experiment on Human alphaherpesvirus 2 [1], `CCc1nn(C)c(CC)c1CCCCCCOc1ccc(OC)cc1Cl` showed an MIC of 6 µg/mL (≈ 15.8 µM).

For the compound `CCc1n[nH]c(CC)c1CCCCCCOc1ccc(OC)cc1Cl`, the MIC in the experiment with Human alphaherpesvirus 2 [1] came to 6 µg/mL (≈ 16.4 µM). The Average survival is >10 days in the experiment listed under Mus musculus [3], >11 days in the experiment filed under Mus musculus [4] and >11 days in the experiment listed under Mus musculus [5]. Besides, the Survival was 30% in the experiment listed under Mus musculus [3], 40% in the experiment listed under Mus musculus [4] and 60% in the experiment listed under Mus musculus [5].
